High-throughput results (PubChem BioAssay)
Compounds with a hit are over-represented: about 3% of the library has one in this group of screens.
UBC13 inh: UBC13 polyubiquitin chain formation inhibitors, primary screen, biochemical, TR-FRET, uHTS | 330,000 tested, 0.47% active | AID 485273, 2010 | Ubiquitin-conjugating enzyme E2 N (Homo sapiens), P61088 | inhibition, % at 20 µM; in the data active means inhibition above about 45%, passing the limit was not always enough
SENP8 block-1: human SENP8 protease inhibitors, primary screen, biochemical, fluorescence, Nedd8 protein substrate, uHTS | Sentrin-specific protease 8 (Homo sapiens), Q96LD8 | recombinant SENP8 | inhibition, % at 20 µM | 360,000 tested, 0.64% active; in the data active means inhibition mostly above about 40%, no sharp cut-off; inactive means mostly below about 27%
SENP8 block-2: SENP8 protease inhibitors, primary screen, biochemical, luminescence. Sentrin-specific protease 8 (Homo sapiens), Q96LD8. purified SENP8, Z-RLRGG-aminoluciferin cleavage. inhibition, % at 10 µM. 330,000 tested, 1.2% active; in the data active means inhibition above about 50%
SENP6 block: SENP6 protease inhibitors, primary screen, biochemical, luminescence, uHTS | Recombinant SENP6 catalytic domain, aminoluciferin luminescence | AID 2599, 2010 | inhibition, % at 10 µM | Sentrin-specific protease 6 (Homo sapiens), Q9GZR1 | 330,000 tested, 1.8% active;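 active means inhibition above about 50% at the single tested dose, limit read from the data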;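 further: plate controls were DMSO wells with enzyme for no effect and DMSO wells lacking enzyme for full effect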
SENP7 block: SENP7 protease inhibitors, primary screen, biochemical, luminescence, uHTS; Sentrin-specific protease 7 (Homo sapiens), Q9BQF6; recombinant SENP7, Z-RLRGG-aminoluciferin luminescence, 40 min; inhibition, % at 5 µM; 330,000 tested, 1.5% active;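 active means inhibition above about 50% at the single test dose, limit read from the data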;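 further: plate controls were DMSO with enzyme for no effect and no enzyme buffer wells for full effect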
Apaf1 inhib: inhibitors of human Apaf-1 apoptosome, primary screen, biochemical, DEVD-Rh110 fluorescence, uHTS; 330,000 tested, 0.71% active; reconstituted apoptosome caspase-3 activity; Apoptotic protease-activating factor 1 (Homo sapiens), O14727; inhibition, % at 20 µM; active means inhibition of at least 40% at 20 µM;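 further: plate controls were DMSO wells for no effect and DEVD-CHO caspase inhibitor wells for full effect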
Target sequence (O14727 whole entry, looked up): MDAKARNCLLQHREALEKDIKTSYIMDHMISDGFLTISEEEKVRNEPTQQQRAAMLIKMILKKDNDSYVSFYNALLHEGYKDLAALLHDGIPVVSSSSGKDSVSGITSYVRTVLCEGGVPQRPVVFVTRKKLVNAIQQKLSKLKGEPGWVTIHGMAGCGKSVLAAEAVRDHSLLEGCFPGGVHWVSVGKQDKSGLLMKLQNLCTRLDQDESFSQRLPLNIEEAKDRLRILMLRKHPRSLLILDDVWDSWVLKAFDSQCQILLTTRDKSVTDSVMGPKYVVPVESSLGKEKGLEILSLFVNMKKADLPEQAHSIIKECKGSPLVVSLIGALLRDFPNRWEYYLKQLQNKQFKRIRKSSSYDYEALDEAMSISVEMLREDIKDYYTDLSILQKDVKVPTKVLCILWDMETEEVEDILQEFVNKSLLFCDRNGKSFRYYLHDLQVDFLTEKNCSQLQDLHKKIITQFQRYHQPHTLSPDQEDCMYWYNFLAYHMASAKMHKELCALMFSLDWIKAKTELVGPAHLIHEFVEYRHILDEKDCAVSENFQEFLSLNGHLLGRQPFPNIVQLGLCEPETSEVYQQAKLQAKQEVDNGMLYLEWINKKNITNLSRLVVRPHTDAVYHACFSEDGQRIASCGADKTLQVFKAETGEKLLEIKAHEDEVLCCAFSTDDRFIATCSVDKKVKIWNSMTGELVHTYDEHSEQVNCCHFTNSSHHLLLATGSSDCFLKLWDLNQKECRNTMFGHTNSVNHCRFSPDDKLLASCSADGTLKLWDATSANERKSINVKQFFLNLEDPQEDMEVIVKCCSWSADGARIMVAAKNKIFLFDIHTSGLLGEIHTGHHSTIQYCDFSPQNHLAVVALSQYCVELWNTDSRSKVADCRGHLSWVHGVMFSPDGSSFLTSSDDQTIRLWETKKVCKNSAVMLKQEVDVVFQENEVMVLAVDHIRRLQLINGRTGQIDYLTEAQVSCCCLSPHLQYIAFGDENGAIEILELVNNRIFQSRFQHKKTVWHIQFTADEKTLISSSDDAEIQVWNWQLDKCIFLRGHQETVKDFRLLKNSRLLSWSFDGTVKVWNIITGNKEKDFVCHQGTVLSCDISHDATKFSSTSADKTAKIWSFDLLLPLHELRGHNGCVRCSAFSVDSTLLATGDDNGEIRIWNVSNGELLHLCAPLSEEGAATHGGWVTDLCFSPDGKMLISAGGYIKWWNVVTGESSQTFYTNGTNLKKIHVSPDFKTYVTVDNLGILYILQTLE
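System – cell-free apoptosome with Apaf-1, procaspase-3 and caspase-9 · Buffer or medium – pH 7.5 Hepes buffer with CHAPS, BSA, DTT · Also added – cytochrome c with DEVD-Rh110 · Times – 30 min compound preincubation, 50 min activation, room temperature · Technique – Rh110 fluorescence intensity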
* hit, by the source's call; i = inactive; . = no result shown.

SMILES	UBC13 inh	SENP8 block-1	SENP8 block-2	SENP6 block	SENP7 block	Apaf1 inhib
CC1(C)CC(N=C2C([N+](=O)[O-])=CC=C3C2=NC2(CCCCC2)N3O)CC(C)(C)N1	-152	50*	9	24	7	-2
COc1ccccc1/C=C1\SC(=S)N(CCC(=O)N2CCCCC2CCO)C1=O (centres undefined)	3	51*	0	2	-5	22
Cc1ccc(-c2nc(-c3ccccn3)no2)cc1Cl	-3	-16	96*	95*	99*	10
CCN1CCc2c(sc(NC(=O)c3ccc4ccccc4c3)c2C(N)=O)C1	17	-311	-8	-7	-5	40*
Clc1c(CSc2nc3ccccc3o2)nc2ccccn12	9	4	19	52*	37	-1
Cc1cccc2c(N=Nc3ccc(S(=O)(=O)Nc4cccc(Cl)c4)cc3[N+](=O)[O-])c(O)[nH]c12	-96	47*	-11	-5	0	11
COc1cccc(/C=N/N=C(\N)c2nonc2N)c1O	-1	18	15	21	78*	-9
O=C1c2cccc(NCCCNCCO)c2C(=O)c2cccc(NCCCNCCO)c21	.	57*	.	.	.	.
COc1ccc(CC2=C(O)c3ccccc3C(=O)C2=O)cc1	-42	68*	16	13	15	8
CCOc1ccc(C(=O)/C=C/c2ccc(SC)cc2)cc1	25	-140	-3	9	-13	1
CN=c1scc(-c2ccccc2F)n1/N=C/c1ccc(O)c(O)c1O	.	43*	.	.	.	.
O=C1C(=O)c2ccccc2C([O-])=C1[n+]1ccccc1	-12	59*	13	41	6	32
O=C(CSc1ccc(Cl)cc1)Nc1ccccc1Oc1ccccc1	1	23	8	7	6	8
O=C(O)c1ccc(COc2ccc3ccccc3c2)o1	-2	16	81*	89*	55*	-21
CCOC(=O)c1c2c(n(-c3ccc(OC)cc3)c1C)C(=O)C(=O)c1ccccc1-2	.	110*	.	.	.	.
Cc1ccc(-c2nnc(CCC(=O)NCC3C4CC5CC(C4)CC3C5)o2)s1 (centres undefined)	-1	6	-2	-13	0	14
Nc1[nH]n2c(=O)c3c(nc2c1N=Nc1ccc(Cl)cc1)CCCC3	-112	45*	9	16	14	19
CC(=O)NC(c1cccc(F)c1)c1nc(-c2cnn(C)c2)cs1 (centres undefined)	.	10	.	.	.	.
CCCN1C=CC(=C/C=C(\C#N)C(=O)OCC)C=C1	-478	.	-13	-14	-20	5
CCCc1nc2c(=O)n(C)c(=O)nc-2n(C)n1	.	120*	.	.	.	.
NC(=O)c1ccccc1N/C=C/C(=O)c1ccc(Cl)cc1Cl	.	-476	.	.	.	.
Cc1ccc(OCc2ccc(C(=O)O)o2)c([N+](=O)[O-])c1	-1	30	72*	77*	59*	0
COc1ccc(-n2nc3cc(C)c(N)cc3n2)cc1Cl	5	-326	24	48	5	18
Cc1ccc(S(=O)(=O)Cn2nnnc2C(C(C)C)N2CCc3ccccc3C2)cc1 (centres undefined)	-4	64*	1	29	10	37
CCCCCCC(=O)Nc1nc(C)c(-c2csc(Nc3cc(Cl)ccc3C)n2)s1	-29	-90	-5	-5	0	15
SMILES	UBC13 inh	SENP8 block-1	SENP8 block-2	SENP6 block	SENP7 block	Apaf1 inhib
C[C@@H]1OC(Nc2ccc(N=Nc3ccccc3)cc2)[C@H](O)[C@H](O)[C@H]1O (some centres undefined)	-25	40*	-3	-1	2	-17
Cc1ccc(S(=O)(=O)N(C)c2ccc3c(c2)C(=O)c2ccccc2-3)cc1	.	16	.	.	.	.
COc1cc(/C=N/Nc2ccc(Cl)c(C(=O)O)c2)ccc1OC(=O)c1ccc(F)cc1	-16	-20	0	9	-7	10
COc1ccc(Cl)cc1NC(=O)C1CC(=O)N(C2CCCCC2)C1 (centres undefined)	-4	10	2	15	3	-7
O=C1C(Nc2ccccc2)=C/C(=N/S(=O)(=O)c2cccs2)c2ccccc21	.	83*	.	.	.	.
Cc1oc2c(c1C(=O)NCc1cccnc1)C(=O)c1ccccc1C2=O	-147	.	49	84*	74*	86*
Cc1ccc(N2C(=O)/C(=C\c3ccco3)SC2=S)cc1	-4	48*	1	-4	13	4
Cc1ccccc1NC(=O)c1cccc(C(F)(F)F)c1	-5	-3	-15	-26	-4	0
O=C(Nc1ccc2nc(-c3ccco3)c(-c3ccco3)nc2c1)N1CCCCCC1	27	.	3	-9	1	57*
CCOC(=O)C1CCN(C(=O)Nc2ccc3nc(-c4ccco4)c(-c4ccco4)nc3c2)CC1	-12	-439	14	-51	6	70*
O=C(COc1cc(Cl)c(Cl)cc1Cl)Nc1cccc(O)c1	12	22	21	48	63*	7
CCCN(C(=O)COC(=O)Cn1c(=O)oc2ccccc21)c1c(N)n(Cc2ccccc2)c(=O)[nH]c1=O	-1	-3	7	-5	-1	-3
O=C1/C(=C/c2ccco2)SC(=S)N1CC1CCCO1 (centres undefined)	-3	42*	3	-26	10	7
CCOc1cccc(CNc2ccc(O)cc2)c1OCc1ccc(Cl)cc1Cl	4	69*	3	1	8	23
CC1=C(C(=O)N(C(C)C)C(C)C)CC(CC(=O)NCCCCc2ccccc2)C(=O)N1Cc1ccc(F)cc1 (centres undefined)	.	16	.	.	.	.
CC(C)(C)OC(=O)CC1(C#N)c2ccccc2C(Br)=CN1C(=O)c1ccccc1 (centres undefined)	20	6	5	-1	1	9
Cc1cc(C)n(-c2cc(N3CCN(S(=O)(=O)c4ccc5ccccc5c4)CC3)ccc2[N+](=O)[O-])n1	-8	30	-1	-1	2	13
Cc1[nH]c2c(C)cccc2c1CCNC(=O)c1ccc2c(c1[N+](=O)[O-])C(=O)c1ccccc1C2=O	-41	43*	7	-3	6	6
CCCCN(Cc1nc2ccccc2c(=O)[nH]1)C(=O)c1nn(C)c(=O)c2ccccc12	8	-16	-4	-10	0	4
O=c1oc(-c2ccc([N+](=O)[O-])cc2)nc2ccc(O)cc12	-17	7	95*	95*	100*	12
COc1ccccc1/C=C1\CCC(C2CCCC2)C1=O (centres undefined)	1	14	-1	7	-9	8
Cc1ccc(S(=O)(=O)N2CCN(c3ccc4nnc(-c5ccccc5)n4n3)CC2)cc1	.	-28	.	.	.	.
On1c2c(c3c4nonc4ccc31)CCCC2	-6	.	6	1	4	27
O=C(O)c1ccc(CNC(=O)C2CCCN2C(=O)OCc2ccccc2)cc1 (centres undefined)	4	13	-1	-18	5	-4
COc1ccc(-c2c(-c3cc(OC)cc(OC)c3)sc3ccc(OC)cc23)cc1	10	-51	-7	-11	4	3
COc1ccc(NCCC(O)c2ccc(Cl)cc2)cc1 (centres undefined)	7	14	4	11	11	4
